Where a SMILES comes first, the peptide text is derived from it.
tested on: Rattus norvegicus; experiment: Plasma histamine level of the peptide after intra arterial administration at time 0 min in rats; format: functional, organism-based

**Q.** How did the Plasma histamine turn out when `CC[C@H](C)[C@H](NC(=O)[C@H](Cc1ccc(O)cc1)NC(=O)[C@H](Cc1c[nH]cn1)NC(=O)[C@H](CCCN=C(N)N)NC(=O)[C@H](CC(C)C)NC(=O)[C@H](C)NC(=O)[C@H](CO)NC(=O)[C@H](Cc1ccc(O)cc1)NC(=O)[C@H](Cc1ccc(O)cc1)NC(=O)[C@H](CCCN=C(N)N)NC(=O)[C@H](C)NC(C)=O)C(=O)N[C@@H](CC(N)=O)C(=O)N[C@@H](CC(C)C)C(=O)N[C@H](C(=O)N[C@H](C(=O)N[C@@H](CCCN=C(N)N)C(=O)N[C@@H](CCC(N)=O)C(=O)N[C@@H](CCCN=C(N)N)C(=O)N[C@@H](Cc1ccc(O)cc1)C(N)=O)[C@@H](C)O)[C@@H](C)CC` was run?
**A.** The Plasma histamine was 16 ng/mL.

tested on: Rattus norvegicus; experiment: Plasma histamine level of the peptide after intra arterial administration at time 5 min in rats; format: functional, organism-based

**Q.** For `CC[C@H](C)[C@H](NC(=O)[C@H](Cc1ccc(O)cc1)NC(=O)[C@H](Cc1c[nH]cn1)NC(=O)[C@H](CCCN=C(N)N)NC(=O)[C@H](CC(C)C)NC(=O)[C@H](C)NC(=O)[C@H](CO)NC(=O)[C@H](Cc1ccc(O)cc1)NC(=O)[C@H](Cc1ccc(O)cc1)NC(=O)[C@H](CCCN=C(N)N)NC(=O)[C@H](C)NC(C)=O)C(=O)N[C@@H](CC(N)=O)C(=O)N[C@@H](CC(C)C)C(=O)N[C@H](C(=O)N[C@H](C(=O)N[C@@H](CCCN=C(N)N)C(=O)N[C@@H](CCC(N)=O)C(=O)N[C@@H](CCCN=C(N)N)C(=O)N[C@@H](Cc1ccc(O)cc1)C(N)=O)[C@@H](C)O)[C@@H](C)CC`, which Plasma histamine is on record?
**A.** The Plasma histamine was 31.1 ng/mL.

tested on: Rattus norvegicus; experiment: Change in mean arterial pressure measured 5 min after intra arterial administration at 0.4 mg/kg to male rats.; format: functional, Artery; design: unit not given here
Summary of the method: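 Conscious, freely moving male Sprague-Dawley rats (240–280 g) with arterial catheters; peptide in saline given IA as a 100-µL bolus (100 µg). MAP recorded by pressure transducer, calculated as [[…] + diastolic]. Baseline set by saline vehicle injection before dosing; change read 5 min post-dose relative to pre-dose control. Mean ± SEM, n ≥ 3.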

**Q.** How did the “Delta MAP” value turn out when `CC[C@H](C)[C@H](NC(=O)[C@H](Cc1ccccc1)NC(=O)[C@H](Cc1c[nH]cn1)NC(=O)[C@H](CCCN=C(N)N)NC(=O)[C@H](CC(C)C)NC(=O)[C@H](C)NC(=O)[C@H](CO)NC(=O)[C@H](Cc1ccc(O)cc1)NC(=O)[C@H](Cc1ccccc1)NC(=O)[C@H](CCCN=C(N)N)NC(=O)[C@H](C)N)C(=O)N[C@@H](CC(N)=O)C(=O)N[C@@H](CC(C)C)C(=O)N[C@H](C(=O)N[C@H](C(=O)N[C@@H](CCCN=C(N)N)C(=O)N[C@@H](CCC(N)=O)C(=O)N[C@@H](CCCN=C(N)N)C(=O)N[C@@H](Cc1ccccc1)C(N)=O)[C@@H](C)O)[C@@H](C)CC` (H-ARFYSALRHFINLITRQRF-NH2) was run?
**A.** The value was 3.

**Q.** How did the “Delta MAP” value turn out when `CC[C@H](C)[C@H](NC(=O)[C@H](Cc1ccc(O)cc1)NC(=O)[C@H](Cc1c[nH]cn1)NC(=O)[C@H](CCCN=C(N)N)NC(=O)[C@H](CC(C)C)NC(=O)[C@H](C)NC(=O)[C@H](CO)NC(=O)[C@H](Cc1ccc(O)cc1)NC(=O)[C@H](Cc1ccc(O)cc1)NC(=O)[C@H](CCCN=C(N)N)NC(=O)[C@H](C)N)C(=O)N[C@@H](CC(N)=O)C(=O)N[C@@H](CC(C)C)C(=O)N[C@H](C(=O)N[C@H](C(=O)N[C@@H](CCCN=C(N)N)C(=O)N[C@@H](CCC(N)=O)C(=O)N[C@@H](CCCN=C(N)N)C(=O)N[C@@H](Cc1ccc(O)cc1)C(=O)N[C@@H](Cc1ccc(O)cc1)C(=O)O)[C@@H](C)O)[C@@H](C)CC` was run?
**A.** The value was -8.35.

**Q.** How did the “Delta MAP” value turn out when `CC[C@H](C)[C@H](NC(=O)[C@H](Cc1ccc(O)cc1)NC(=O)[C@H](Cc1c[nH]cn1)NC(=O)[C@H](CCCN=C(N)N)NC(=O)[C@H](CC(C)C)NC(=O)[C@H](C)NC(=O)[C@H](CO)NC(=O)[C@H](Cc1ccc(O)cc1)NC(=O)[C@H](Cc1ccc(O)cc1)NC(=O)[C@H](CCCN=C(N)N)NC(=O)[C@H](C)NC(C)=O)C(=O)N[C@@H](CC(N)=O)C(=O)N[C@@H](CC(C)C)C(=O)N[C@H](C(=O)N[C@H](C(=O)N[C@@H](CCCN=C(N)N)C(=O)N[C@@H](CCC(N)=O)C(=O)N[C@@H](CCCN=C(N)N)C(=O)N[C@@H](Cc1ccc(O)cc1)C(N)=O)[C@@H](C)O)[C@@H](C)CC` was run?
**A.** The value was 12.

**Q.** With `CC[C@H](C)[C@H](NC(=O)[C@H](Cc1ccc(O)cc1)NC(=O)[C@H](Cc1c[nH]cn1)NC(=O)[C@H](CCCN=C(N)N)NC(=O)[C@H](CC(C)C)NC(=O)[C@H](C)NC(=O)[C@H](CO)NC(=O)[C@H](Cc1ccc(O)cc1)NC(=O)[C@H](Cc1ccc(O)cc1)NC(=O)[C@H](CCCN=C(N)N)NC(=O)[C@H](C)N)C(=O)N[C@@H](CC(N)=O)C(=O)N[C@@H](CC(C)C)C(=O)N[C@H](C(=O)N[C@H](C(N)=O)[C@@H](C)O)[C@@H](C)CC` (H-ARYYSALRHYINLIT-NH2) as the compound, how does the “Delta MAP” value read?
**A.** Its value is 0.

**Q.** `CC[C@H](C)[C@H](NC(=O)[C@H](Cc1ccccc1)NC(=O)[C@H](Cc1c[nH]cn1)NC(=O)[C@H](CCCN=C(N)N)NC(=O)[C@H](CC(C)C)NC(=O)[C@H](C)NC(=O)[C@H](CO)NC(=O)[C@H](Cc1ccc(O)cc1)NC(=O)[C@H](Cc1ccc(O)cc1)NC(=O)[C@H](CCCN=C(N)N)NC(=O)[C@H](C)N)C(=O)N[C@@H](CC(N)=O)C(=O)N[C@@H](CC(C)C)C(=O)N[C@H](C(=O)N[C@H](C(=O)N[C@@H](CCCN=C(N)N)C(=O)N[C@@H](CCC(N)=O)C(=O)N[C@@H](CCCN=C(N)N)C(=O)N[C@@H](Cc1ccccc1)C(N)=O)[C@@H](C)O)[C@@H](C)CC` (H-ARYYSALRHFINLITRQRF-NH2) was tested. Which “Delta MAP” value did it give?
**A.** The value was -6.

**Q.** With `CC[C@H](C)[C@H](NC(=O)[C@H](Cc1ccccc1)NC(=O)[C@H](Cc1c[nH]cn1)NC(=O)[C@H](CCCN=C(N)N)NC(=O)[C@H](CC(C)C)NC(=O)[C@H](C)NC(=O)[C@H](CO)NC(=O)[C@H](Cc1ccccc1)NC(=O)[C@H](Cc1ccccc1)NC(=O)[C@H](CCCN=C(N)N)NC(=O)[C@H](C)N)C(=O)N[C@@H](CC(N)=O)C(=O)N[C@@H](CC(C)C)C(=O)N[C@H](C(=O)N[C@H](C(=O)N[C@@H](CCCN=C(N)N)C(=O)N[C@@H](CCC(N)=O)C(=O)N[C@@H](CCCN=C(N)N)C(=O)N[C@@H](Cc1ccccc1)C(N)=O)[C@@H](C)O)[C@@H](C)CC` (H-ARFFSALRHFINLITRQRF-NH2) as the compound, how does the “Delta MAP” value read?
**A.** Its value is 12.33.

**Q.** Which “Delta MAP” value does the source give for `CC(C)C[C@H](NC(=O)[C@H](C)NC(=O)[C@H](CO)NC(=O)[C@H](Cc1ccc(O)cc1)NC(=O)[C@H](Cc1ccc(O)cc1)NC(=O)[C@H](CCCN=C(N)N)NC(=O)[C@H](C)N)C(=O)N[C@@H](CCCN=C(N)N)C(N)=O` (H-ARYYSALR-NH2) here?
**A.** Its value is 4.67.

**Q.** With `CC(C)C[C@H](NC(=O)[C@H](C)NC(=O)[C@H](CO)NC(=O)[C@H](Cc1ccc(O)cc1)NC(=O)[C@H](Cc1ccc(O)cc1)NC(=O)[C@H](CCCN=C(N)N)NC(=O)[C@H](C)N)C(N)=O` (H-ARYYSAL-NH2) as the compound, how does the “Delta MAP” value read?
**A.** Its value is 3.33.

**Q.** How did the “Delta MAP” value turn out when `CC(C)C[C@H](NC(=O)[C@H](C)NC(=O)[C@H](CO)NC(=O)[C@H](Cc1ccc(O)cc1)NC(=O)[C@H](Cc1ccc(O)cc1)NC(=O)[C@H](CCCN=C(N)N)NC(=O)[C@H](C)N)C(=O)N[C@@H](CCCN=C(N)N)C(=O)N[C@@H](Cc1c[nH]cn1)C(=O)N[C@@H](Cc1ccc(O)cc1)C(N)=O` (H-ARYYSALRHY-NH2) was run?
**A.** The value was -12.

**Q.** How did the “Delta MAP” value turn out when `CC[C@H](C)[C@H](NC(=O)[C@H](Cc1ccc(O)cc1)NC(=O)[C@H](Cc1c[nH]cn1)NC(=O)[C@H](CCCN=C(N)N)NC(=O)[C@H](CC(C)C)NC(=O)[C@H](C)NC(=O)[C@H](CO)NC(=O)[C@H](Cc1ccc(O)cc1)NC(=O)[C@H](Cc1ccc(O)cc1)NC(=O)[C@H](CCCN=C(N)N)NC(=O)[C@H](C)N)C(=O)N[C@@H](CC(N)=O)C(=O)N[C@@H](CC(C)C)C(=O)N[C@H](C(=O)N[C@H](C(=O)N[C@@H](CCCN=C(N)N)C(=O)N[C@@H](CCC(N)=O)C(=O)N[C@@H](CCCN=C(N)N)C(=O)N[C@@H](Cc1ccc(O)cc1)C(=O)O)[C@@H](C)O)[C@@H](C)CC` was run?
**A.** Its value is -4.75.

**Q.** How did the “Delta MAP” value turn out when `CC[C@H](C)[C@H](NC(=O)[C@H](Cc1ccccc1)NC(=O)[C@H](Cc1c[nH]cn1)NC(=O)[C@H](CCCN=C(N)N)NC(=O)[C@H](CC(C)C)NC(=O)[C@H](C)NC(=O)[C@H](CO)NC(=O)[C@H](Cc1ccccc1)NC(=O)[C@H](Cc1ccc(O)cc1)NC(=O)[C@H](CCCN=C(N)N)NC(=O)[C@H](C)N)C(=O)N[C@@H](CC(N)=O)C(=O)N[C@@H](CC(C)C)C(=O)N[C@H](C(=O)N[C@H](C(=O)N[C@@H](CCCN=C(N)N)C(=O)N[C@@H](CCC(N)=O)C(=O)N[C@@H](CCCN=C(N)N)C(=O)N[C@@H](Cc1ccccc1)C(N)=O)[C@@H](C)O)[C@@H](C)CC` (H-ARYFSALRHFINLITRQRF-NH2) was run?
**A.** The value was 7.66.

— ChEMBL document CHEMBL1125502, “Structural requirements for neuropeptide Y18-36-evoked hypotension: a systematic study” (1992)
